Results on one compound are retold here after article PMC5905822 (International Journal of Nanomedicine, 2018).

Series [1] is described as follows: Plasma pharmacokinetics in rats after intravenous injection. The class given is in vivo, Sprague Dawley (SD) rats. The essentials: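 Male SD rats (220–250 g), fasted overnight and randomized (n=6/group), got 6 mg/kg iv of free or lipid-carrier-formulated ester. An automated collector drew blood at 2–300 min, with saline volume replacement. Plasma was prepared cold and stored at −80°C, then extracted with ice-cold acetonitrile plus internal standard, dried under nitrogen and reconstituted in methanol. LC-MS measured the parent ester and its hydrolysed metabolite.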

For a further series, the system named is rat liver microsomes. Conditions: cited from earlier work.
The next series deals with human liver microsomes. Conditions: cited from earlier work.

As for `CC1(C)C2CCC1(C)C(OC(=O)C(O)Cc1ccc(O)c(O)c1)C2` (stereo not shown) [DBZ, 1,7,7-trimethylbicyclo[2.2.1]heptan-2-yl 3-[3,4-dihydroxyphenyl]-2-hydroxy-propanoate], in series [1] (analyte DBZ, rats, intravenous, 6 mg/kg), the “MRT0–∞ of plasma DBZ” value is reported as 0.149±0.015 H. In addition, the “Elimination from the blood circulation after injection” value in series [1] (preliminary pharmacokinetic studies in rats) is listed as “eliminated quickly”. For the same compound, the “Metabolism by the liver microsomal enzymes” value in the series with rat liver microsomes and with human liver microsomes was “metabolized quickly” in each case.
